Reference: ChEMBL document CHEMBL1124671, “Carboxyalkyl dipeptides with atrial natriuretic factor potentiating and antihypertensive activity” (J Med Chem, 1989)
Calls of active or inactive are those of the source. The rule behind the calls is not given here.

Legend:
Neprilysin = molecular target: T1, Neprilysin (Oryctolagus cuniculus, UniProt P08049); assay: Compound was evaluated for the ability to inhibit neutral endopeptidase purified from rabbit kidney
T1 sequence (P08049 whole entry): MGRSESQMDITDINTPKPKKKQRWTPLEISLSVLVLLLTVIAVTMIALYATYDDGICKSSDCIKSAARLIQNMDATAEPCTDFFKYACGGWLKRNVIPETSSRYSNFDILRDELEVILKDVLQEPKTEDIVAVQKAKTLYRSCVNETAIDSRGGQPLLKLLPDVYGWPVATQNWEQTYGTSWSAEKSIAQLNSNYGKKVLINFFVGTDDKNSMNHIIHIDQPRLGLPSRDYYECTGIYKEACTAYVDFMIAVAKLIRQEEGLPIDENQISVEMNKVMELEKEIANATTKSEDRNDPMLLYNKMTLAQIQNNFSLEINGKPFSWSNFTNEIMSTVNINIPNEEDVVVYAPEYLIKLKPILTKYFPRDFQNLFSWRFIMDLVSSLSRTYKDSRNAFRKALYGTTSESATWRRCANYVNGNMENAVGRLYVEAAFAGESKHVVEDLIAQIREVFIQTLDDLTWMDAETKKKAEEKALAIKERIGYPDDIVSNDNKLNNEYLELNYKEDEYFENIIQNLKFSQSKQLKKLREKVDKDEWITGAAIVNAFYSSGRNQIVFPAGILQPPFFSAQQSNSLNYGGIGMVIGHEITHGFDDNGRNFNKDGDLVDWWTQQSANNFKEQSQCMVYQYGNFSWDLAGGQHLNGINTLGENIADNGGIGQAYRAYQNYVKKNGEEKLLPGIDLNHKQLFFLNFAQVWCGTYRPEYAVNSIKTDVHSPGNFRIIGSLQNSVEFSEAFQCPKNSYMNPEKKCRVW
In short: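 Enzyme: purified rabbit kidney neutral endopeptidase (NEP).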

[1] = molecular target: T2, Angiotensin-converting enzyme (Rattus norvegicus, UniProt P47820); assay: Compound was evaluated for the ability to inhibit Angiotensin I converting enzyme in rat
T2 sequence (P47820 whole entry): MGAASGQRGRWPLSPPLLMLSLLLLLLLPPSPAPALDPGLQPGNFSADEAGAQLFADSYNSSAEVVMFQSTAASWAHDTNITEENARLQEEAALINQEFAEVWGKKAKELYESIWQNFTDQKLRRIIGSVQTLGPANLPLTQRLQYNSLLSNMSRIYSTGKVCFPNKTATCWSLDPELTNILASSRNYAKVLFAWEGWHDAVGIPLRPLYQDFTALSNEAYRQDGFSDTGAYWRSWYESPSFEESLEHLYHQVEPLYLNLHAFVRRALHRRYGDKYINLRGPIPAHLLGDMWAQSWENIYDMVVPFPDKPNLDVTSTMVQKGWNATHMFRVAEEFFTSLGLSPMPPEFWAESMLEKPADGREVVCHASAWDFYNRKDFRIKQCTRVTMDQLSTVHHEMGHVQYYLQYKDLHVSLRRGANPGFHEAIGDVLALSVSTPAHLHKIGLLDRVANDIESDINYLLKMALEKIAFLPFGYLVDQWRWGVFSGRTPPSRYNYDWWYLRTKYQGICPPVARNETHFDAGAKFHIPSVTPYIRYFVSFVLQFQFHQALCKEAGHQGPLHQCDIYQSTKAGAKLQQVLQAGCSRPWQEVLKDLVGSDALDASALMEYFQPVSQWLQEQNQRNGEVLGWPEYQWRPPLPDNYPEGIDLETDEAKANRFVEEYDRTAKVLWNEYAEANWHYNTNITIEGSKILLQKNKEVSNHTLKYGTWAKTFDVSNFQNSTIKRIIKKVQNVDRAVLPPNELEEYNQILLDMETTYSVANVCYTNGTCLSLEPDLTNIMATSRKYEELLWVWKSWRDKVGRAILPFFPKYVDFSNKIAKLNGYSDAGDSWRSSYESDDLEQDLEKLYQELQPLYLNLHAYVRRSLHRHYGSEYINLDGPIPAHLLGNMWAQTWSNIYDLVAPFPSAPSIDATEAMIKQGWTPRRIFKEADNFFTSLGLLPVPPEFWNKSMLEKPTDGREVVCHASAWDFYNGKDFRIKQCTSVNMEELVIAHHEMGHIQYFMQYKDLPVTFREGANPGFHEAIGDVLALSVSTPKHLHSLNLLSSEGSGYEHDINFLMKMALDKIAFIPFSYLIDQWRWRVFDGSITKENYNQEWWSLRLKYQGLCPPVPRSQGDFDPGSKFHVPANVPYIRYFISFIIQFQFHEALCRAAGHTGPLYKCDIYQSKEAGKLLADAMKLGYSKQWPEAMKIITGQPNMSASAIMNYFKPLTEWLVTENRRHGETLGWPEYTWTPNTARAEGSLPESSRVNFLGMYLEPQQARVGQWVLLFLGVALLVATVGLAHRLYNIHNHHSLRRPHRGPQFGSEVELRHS

[2] = molecular target: T3, Natriuretic peptides A (Rattus norvegicus) (UniProt P01161); assay: Compound was administered subcutaneously to spontaneously hypertensive rats (SHR) and evaluated for the ability to potentiate atrial natriuretic factor (ANF)
T3 sequence (whole entry): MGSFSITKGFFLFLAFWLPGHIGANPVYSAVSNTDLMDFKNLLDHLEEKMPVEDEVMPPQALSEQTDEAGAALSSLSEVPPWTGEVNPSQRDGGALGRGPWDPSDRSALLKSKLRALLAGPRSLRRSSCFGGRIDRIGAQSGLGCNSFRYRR
In short: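 Conscious SHR given 30 mg/kg s.c. 30 min before an i.v. challenge of 30 μg/kg ANF 103–125; mean arterial pressure followed, with vehicle-treated controls. Value is the maximum increase in hypotensive response to ANF over the control group.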

[3] = molecular target: T3, Natriuretic peptides A (Rattus norvegicus); conditions: Cardiac atrium

IC50 (Neprilysin) [nM] | IC50 [1] [nM] | SMILES | Delta blood pressure [2] [mmHg] | Delta blood pressure [3]
11 | > 1000 | O=C(O)[C@H](CCc1ccccc1)N[C@@H](Cc1ccccc1)C(=O)NC[C@H](O)C(=O)O (stereo in doubt; 6d) [listing 1 of 2 here] | – | –
11 | > 1000 | O=C(O)[C@H](Cc1ccccc1)N[C@@H](Cc1ccccc1)C(=O)NC[C@H](O)C(=O)O | 17 | –
– | – | O=C(O)[C@H](CCc1ccccc1)N[C@@H](Cc1ccccc1)C(=O)NC[C@H](O)C(=O)O (stereo in doubt; 6e) [listing 1 of 2 here] | 35 | –
21 | 640 | O=C(O)[C@H](O)CNC(=O)[C@H](Cc1ccccc1)N[C@@H](CCc1ccccc1)C(=O)O | 28 | –
16 | > 1000 | O=C(O)CCNC(=O)[C@H](Cc1ccccc1)N[C@@H](CCc1ccccc1)C(=O)O | 17 | –
20 | > 1000 | O=C(O)CCNC(=O)[C@H](Cc1ccccc1)N[C@@H](Cc1ccccc1)C(=O)O | 20 | –
393 | 320 | O=C(O)[C@H](CO)NC(=O)[C@H](Cc1ccccc1)N[C@@H](CCc1ccccc1)C(=O)O | – | inactive
15 | > 1000 | O=C(O)[C@H](CCc1ccccc1)N[C@@H](Cc1ccccc1)C(=O)NC[C@H](O)C(=O)O (stereo in doubt; 6e) [listing 2 of 2 here] | – | –
– | – | O=C(O)[C@H](CCc1ccccc1)N[C@@H](Cc1ccccc1)C(=O)NC[C@H](O)C(=O)O (stereo in doubt; 6d) [listing 2 of 2 here] | 25 | –
